Measurements reported in ChEMBL document CHEMBL1765064, “Discovery of potent and selective inhibitors of ataxia telangiectasia mutated and Rad3 related (ATR) protein kinase as potential anticancer agents” (J Med Chem, 2011).

Experiments:
[1] = target: T1, Serine/threonine-protein kinase ATR (Homo sapiens, UniProt Q13535); assay: Inhibition of full length recombinant ATR after 24 hrs by radiometric phosphate incorporation assay
Summary of the method: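 Radiometric [γ-33P]ATP incorporation into target peptide. Full-length ATR and ATM were made in-house; DNA-PK was purchased. Kinase, buffer and peptide were premixed, then compound was added in DMSO (7% final DMSO). Reactions started with ATP at 25 °C and were stopped with phosphoric acid (100 mM final) plus ATP (0.66 μM final). Peptide was captured on phosphocellulose, washed, and scintillation-counted.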

[2] = target: Serine-protein kinase ATM (Homo sapiens, UniProt Q13315); assay: Inhibition of full length recombinant ATM after 24 hrs by radiometric phosphate incorporation assay
[3] = target: DNA-dependent protein kinase catalytic subunit (Homo sapiens, UniProt P78527); assay: Inhibition of DNAPK after 2 hrs by radiometric phosphate incorporation assay
[4] = target: Cytochrome P450 3A4 (Homo sapiens, UniProt P08684); assay: Inhibition of CYP3A4; format: ADME
Cytochrome P450 3A4, sequence (P08684 whole entry): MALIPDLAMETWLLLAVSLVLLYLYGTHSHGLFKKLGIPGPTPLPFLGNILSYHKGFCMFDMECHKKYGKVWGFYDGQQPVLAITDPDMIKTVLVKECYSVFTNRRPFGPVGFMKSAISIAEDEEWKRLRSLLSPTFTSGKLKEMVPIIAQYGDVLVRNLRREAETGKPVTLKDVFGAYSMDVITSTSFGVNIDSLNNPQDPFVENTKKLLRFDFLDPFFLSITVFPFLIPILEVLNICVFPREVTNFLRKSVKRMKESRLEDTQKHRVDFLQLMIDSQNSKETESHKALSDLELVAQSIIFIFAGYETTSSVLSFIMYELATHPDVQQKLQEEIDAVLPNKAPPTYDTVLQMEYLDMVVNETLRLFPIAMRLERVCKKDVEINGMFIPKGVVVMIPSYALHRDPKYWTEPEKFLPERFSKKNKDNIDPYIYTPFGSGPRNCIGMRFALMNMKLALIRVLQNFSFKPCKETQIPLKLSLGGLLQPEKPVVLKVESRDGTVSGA

[5] = target: T1, Serine/threonine-protein kinase ATR; assay: Inhibition of ATR in human HT-29 cells assessed as hydroxyurea-induced phosphorylation of H2AX by immunofluorescence microscopy; format: cell-based
[6] = Permeability from apical to basolateral side of human Caco2 cells; format: ADME, cell-based; conditions: Caco-2, read-out: permeability
[7] = Permeability from basolateral to apical side of human Caco2 cells; format: ADME, cell-based; conditions: Caco-2, read-out: permeability
[8] = test system: HCT-116; assay: Cytotoxicity against human HCT116 cells after 96 hrs by MTS assay; format: functional, cell-based; conditions: HCT-116, 96 h
Summary of the method: (§1)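 Exponentially growing cells were plated and left to adhere overnight. Compounds were added at the indicated concentrations for 96 h. MTS reagent was then added, and absorbance at 490 nm was read 1 h later as a measure of cell density.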

[9] = test system: HFL1; assay: Cytotoxicity against human HFL1 cells at up to 20 uM after 96 hrs by MTS assay; format: cell-based; conditions: hfl1, 96 h; summary of the method: as §1
[10] = test system: HCT-116; assay: Potentiation of cisplatin-induced cytotoxicity against human HCT116 cells at 0.62 uM after 96 hrs by MTS assay; format: functional
Summary of the method: (§2)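 Exponentially growing cells (ATCC lines, kept per supplier) plated and left to adhere overnight, then given inhibitor at 0.62 μM combined with cisplatin at the indicated concentrations for 96 h. Cell density read by MTS reagent, absorbance at 490 nm 1 h after addition. Fold change in cisplatin potency taken as potentiation. Synergy judged by MacSynergy analysis.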

[11] = test system: HFL1; assay: Potentiation of cisplatin-induced cytotoxicity against human HFL1 cells at 0.62 uM after 96 hrs by MTS assay; format: cell-based; conditions: hfl1, 96 h; summary of the method: as §2
[12] = target: T1, Serine/threonine-protein kinase ATR; assay: Competitive inhibition of full length recombinant ATR Morrison equation analysis
Summary of the method: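 Mean IC50s were plotted against ATP concentration and fit to the tight-binding competitive-inhibition equation IC50 = Ki(1 + [ATP]/Km) + [E]/2 to obtain Ki.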

[13] = target: Serine/threonine-protein kinase mTOR (Homo sapiens, UniProt P42345); assay: Inhibition of mTOR by radiometric phosphate incorporation assay

T1 sequence (Q13535 whole entry): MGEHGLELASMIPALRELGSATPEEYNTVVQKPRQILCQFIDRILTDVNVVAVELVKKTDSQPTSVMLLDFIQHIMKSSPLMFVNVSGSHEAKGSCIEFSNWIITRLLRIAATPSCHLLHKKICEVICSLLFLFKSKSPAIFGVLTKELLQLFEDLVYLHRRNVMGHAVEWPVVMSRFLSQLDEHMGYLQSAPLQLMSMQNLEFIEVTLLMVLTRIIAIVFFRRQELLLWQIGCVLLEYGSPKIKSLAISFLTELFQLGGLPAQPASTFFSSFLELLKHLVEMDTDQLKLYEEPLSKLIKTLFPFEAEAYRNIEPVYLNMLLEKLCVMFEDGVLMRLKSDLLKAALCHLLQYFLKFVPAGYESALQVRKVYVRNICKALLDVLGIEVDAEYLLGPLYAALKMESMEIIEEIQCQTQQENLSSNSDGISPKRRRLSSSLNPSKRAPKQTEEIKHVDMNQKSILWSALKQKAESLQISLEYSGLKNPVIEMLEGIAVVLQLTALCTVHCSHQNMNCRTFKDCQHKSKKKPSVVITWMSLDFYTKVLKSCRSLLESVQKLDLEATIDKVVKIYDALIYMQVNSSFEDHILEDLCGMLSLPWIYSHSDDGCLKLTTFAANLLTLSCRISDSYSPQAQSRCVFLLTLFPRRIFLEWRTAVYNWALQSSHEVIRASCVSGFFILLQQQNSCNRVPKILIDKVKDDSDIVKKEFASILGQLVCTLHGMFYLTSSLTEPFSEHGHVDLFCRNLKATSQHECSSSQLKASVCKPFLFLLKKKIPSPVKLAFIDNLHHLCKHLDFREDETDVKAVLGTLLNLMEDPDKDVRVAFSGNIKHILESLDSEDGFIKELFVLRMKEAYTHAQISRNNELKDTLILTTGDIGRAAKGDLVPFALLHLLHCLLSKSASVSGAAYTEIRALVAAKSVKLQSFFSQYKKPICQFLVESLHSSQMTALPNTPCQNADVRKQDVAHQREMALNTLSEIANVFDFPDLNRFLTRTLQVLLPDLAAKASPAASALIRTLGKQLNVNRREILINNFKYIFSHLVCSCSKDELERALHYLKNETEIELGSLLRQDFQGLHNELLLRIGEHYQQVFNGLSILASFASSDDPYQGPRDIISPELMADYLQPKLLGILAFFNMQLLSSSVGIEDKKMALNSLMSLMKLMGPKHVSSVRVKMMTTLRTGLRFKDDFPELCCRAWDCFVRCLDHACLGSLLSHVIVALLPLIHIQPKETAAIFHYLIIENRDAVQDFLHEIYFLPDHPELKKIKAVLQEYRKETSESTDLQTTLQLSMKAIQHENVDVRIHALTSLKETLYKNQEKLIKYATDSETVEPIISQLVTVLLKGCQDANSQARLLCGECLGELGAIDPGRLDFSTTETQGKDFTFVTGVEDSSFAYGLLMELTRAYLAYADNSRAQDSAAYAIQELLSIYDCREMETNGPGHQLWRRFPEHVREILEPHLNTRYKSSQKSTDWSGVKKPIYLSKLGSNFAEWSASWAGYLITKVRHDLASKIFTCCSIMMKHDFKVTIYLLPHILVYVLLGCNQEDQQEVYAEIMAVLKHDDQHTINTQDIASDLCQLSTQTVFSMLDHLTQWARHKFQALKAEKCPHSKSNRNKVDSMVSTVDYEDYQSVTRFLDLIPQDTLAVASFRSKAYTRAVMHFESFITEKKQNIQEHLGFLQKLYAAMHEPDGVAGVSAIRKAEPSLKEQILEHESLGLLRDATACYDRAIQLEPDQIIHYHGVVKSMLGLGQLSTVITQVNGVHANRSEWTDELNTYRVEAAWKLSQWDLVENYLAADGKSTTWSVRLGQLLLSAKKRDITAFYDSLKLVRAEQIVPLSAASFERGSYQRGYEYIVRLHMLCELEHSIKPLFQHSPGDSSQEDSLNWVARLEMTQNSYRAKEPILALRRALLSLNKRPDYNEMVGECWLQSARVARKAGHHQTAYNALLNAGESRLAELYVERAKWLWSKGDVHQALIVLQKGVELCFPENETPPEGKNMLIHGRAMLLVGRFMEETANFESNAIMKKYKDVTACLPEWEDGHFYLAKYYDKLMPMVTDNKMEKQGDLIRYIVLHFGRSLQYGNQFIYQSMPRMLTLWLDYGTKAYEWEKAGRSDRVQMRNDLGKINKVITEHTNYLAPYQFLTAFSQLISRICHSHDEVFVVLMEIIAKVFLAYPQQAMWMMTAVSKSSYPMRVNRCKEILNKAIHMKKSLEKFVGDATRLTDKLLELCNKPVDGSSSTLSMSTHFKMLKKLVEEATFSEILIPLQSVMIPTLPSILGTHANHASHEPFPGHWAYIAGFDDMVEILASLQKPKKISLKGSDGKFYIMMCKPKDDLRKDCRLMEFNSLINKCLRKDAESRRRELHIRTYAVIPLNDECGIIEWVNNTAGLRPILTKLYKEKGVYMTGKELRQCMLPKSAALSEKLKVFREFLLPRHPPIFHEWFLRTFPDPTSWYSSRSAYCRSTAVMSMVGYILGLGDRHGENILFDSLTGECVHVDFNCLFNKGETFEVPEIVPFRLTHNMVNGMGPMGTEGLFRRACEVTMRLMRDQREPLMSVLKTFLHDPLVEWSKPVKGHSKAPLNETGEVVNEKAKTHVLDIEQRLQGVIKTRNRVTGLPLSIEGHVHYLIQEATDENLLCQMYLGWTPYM

SMILES | IC50 [1] [µM] | IC50 [2] [µM] | IC50 [3] [µM] | further results
O=c1cc(N2CCOCC2)oc2c1ccc1ccccc12 | > 100 | > 100 |  | 
Nc1ncc(-c2cccnc2)nc1C(=O)Nc1ccccc1 | 0.18 | > 8 | > 8 | IC50 [4]: 2 µM
Nc1ncc(-c2ccccc2)nc1C(=O)Nc1ccccc1 | 0.62 | > 8 | > 8 | IC50 [5]: > 2.5 µM; IC50 [4]: > 100 µM
Nc1nccnc1C(=O)Nc1ccccc1 | 7.1 | > 8 | > 8 | 
Nc1ncc(Br)nc1C(=O)Nc1ccccc1 | 5.2 | > 8 | > 8 | 
Nc1ncc(C2CCCCC2)nc1C(=O)Nc1ccccc1 | 3 | > 8 | > 8 | 
Nc1ncc(C2=CCCCC2)nc1C(=O)Nc1ccccc1 | 2.1 | > 8 | > 8 | 
Nc1ncc(-c2ccncc2)nc1C(=O)Nc1ccccc1 | 0.64 | > 8 | 5 | 
N#Cc1ccccc1-c1cnc(N)c(C(=O)Nc2ccccc2)n1 | 0.024 | 0.32 | 0.72 | 
C[S+]([O-])c1ccccc1-c1cnc(N)c(C(=O)Nc2ccccc2)n1 (stereo not given) | 0.13 | 3 | 2 | 
CS(=O)(=O)c1ccccc1-c1cnc(N)c(C(=O)Nc2ccccc2)n1 | 1.3 | > 8 | > 8 | 
Nc1ncc(-c2ccccc2O)nc1C(=O)Nc1ccccc1 | 2.4 | > 8 | > 8 | 
COc1ccccc1-c1cnc(N)c(C(=O)Nc2ccccc2)n1 | 0.74 | > 8 | > 8 | 
Nc1ncc(-c2ccccc2Cl)nc1C(=O)Nc1ccccc1 | 0.7 | > 8 | 3.8 | 
Cc1ccccc1-c1cnc(N)c(C(=O)Nc2ccccc2)n1 | 1.4 | > 8 | 1.4 | 
N#Cc1cccc(-c2cnc(N)c(C(=O)Nc3ccccc3)n2)c1 | 0.4 | > 8 | 2.2 | 
CS(=O)(=O)c1cccc(-c2cnc(N)c(C(=O)Nc3ccccc3)n2)c1 | 0.34 | 6.6 | 0.74 | 
Nc1ncc(-c2cccc(O)c2)nc1C(=O)Nc1ccccc1 | 0.54 | > 8 | 2.2 | 
COc1cccc(-c2cnc(N)c(C(=O)Nc3ccccc3)n2)c1 | 2.2 | > 8 | 4.2 | 
Nc1ncc(-c2cccc(Cl)c2)nc1C(=O)Nc1ccccc1 | 1.6 | > 8 | > 8 | 
Cc1cccc(-c2cnc(N)c(C(=O)Nc3ccccc3)n2)c1 | 0.56 | > 8 | > 8 | 
N#Cc1ccc(-c2cnc(N)c(C(=O)Nc3ccccc3)n2)cc1 | 0.18 | > 8 | > 8 | 
CS(=O)(=O)c1ccc(-c2cnc(N)c(C(=O)Nc3ccccc3)n2)cc1 | 0.026 | > 8 | 4.4 | 
Nc1ncc(-c2ccc(O)cc2)nc1C(=O)Nc1ccccc1 | 0.32 | 5.8 | 1.8 | 
COc1ccc(-c2cnc(N)c(C(=O)Nc3ccccc3)n2)cc1 | 1.5 | > 8 | 6.6 | 
Nc1ncc(-c2ccc(Cl)cc2)nc1C(=O)Nc1ccccc1 | 2.4 | > 8 | > 8 | 

SMILES | IC50 [1] [µM] | IC50 [2] [µM] | IC50 [3] [µM] | further results
Cc1ccc(-c2cnc(N)c(C(=O)Nc3ccccc3)n2)cc1 | 1.7 | > 8 | > 8 | 
NC(=O)c1ccc(-c2cnc(N)c(C(=O)Nc3ccccc3)n2)cc1 | 0.11 | 2.9 | 1.2 | 
CNC(=O)c1ccc(-c2cnc(N)c(C(=O)Nc3ccccc3)n2)cc1 | 0.18 | 2.6 | 7 | 
Nc1ncc(-c2ccc(C(=O)N3CCC3)cc2)nc1C(=O)Nc1ccccc1 | 0.1 | > 8 | > 8 | IC50 [5]: 1 µM
CN(C)C(=O)c1ccc(-c2cnc(N)c(C(=O)Nc3ccccc3)n2)cc1 | 0.054 | > 8 | > 8 | IC50 [5]: 2 µM
Nc1ncc(-c2ccc(C(=O)N3CCCC3)cc2)nc1C(=O)Nc1ccccc1 | 0.054 | > 8 | 2.8 | IC50 [5]: 1.4 µM
Nc1ncc(-c2ccc(C(=O)N3CCCCC3)cc2)nc1C(=O)Nc1ccccc1 | 0.026 | > 8 | > 8 | IC50 [5]: 6.5 µM
CN(C)C(=O)c1ccc(-c2cnc(N)c(C(=O)Nc3ccccc3)n2)cc1Cl | 0.048 | > 8 | > 8 | IC50 [5]: 12 µM
C[S+]([O-])c1ccc(-c2cnc(N)c(C(=O)Nc3ccccc3)n2)cc1 (stereo not given) | 0.056 | > 8 | 6.8 | IC50 [5]: 5.4 µM
CCS(=O)(=O)c1ccc(-c2cnc(N)c(C(=O)Nc3ccccc3)n2)cc1 | 0.012 | > 8 | 5.8 | IC50 [5]: 1.5 µM
CC(C)S(=O)(=O)c1ccc(-c2cnc(N)c(C(=O)Nc3ccccc3)n2)cc1 | 0.008 | > 8 | 5.6 | IC50 [5]: 1 µM
CCCS(=O)(=O)c1ccc(-c2cnc(N)c(C(=O)Nc3ccccc3)n2)cc1 | 0.014 | 5.4 | > 8 | IC50 [5]: 2 µM
CCC(C)S(=O)(=O)c1ccc(-c2cnc(N)c(C(=O)Nc3ccccc3)n2)cc1 (stereo not given) | 0.01 | 6.6 | > 8 | IC50 [5]: 1.6 µM
CC(C)(C)S(=O)(=O)c1ccc(-c2cnc(N)c(C(=O)Nc3ccccc3)n2)cc1 | 0.006 | > 8 | > 8 | IC50 [5]: 1 µM
CC(CN(C)C)S(=O)(=O)c1ccc(-c2cnc(N)c(C(=O)Nc3ccccc3)n2)cc1 (stereo not given) | 0.012 | > 8 | > 8 | IC50 [5]: 0.42 µM; Papp A→B [6]: 17 ×10⁻⁶ cm/s; Papp B→A [7]: 23 ×10⁻⁶ cm/s; IC50 [8]: 1.1 µM; Activity [9]: Non-toxic; fold change (FC) [10]: 7; fold change (FC) [11]: 1.1; Ki [12]: 0.006 µM
CC(CCO)S(=O)(=O)c1ccc(-c2cnc(N)c(C(=O)Nc3ccccc3)n2)cc1 (stereo not given) | 0.008 | > 8 | 3.2 | IC50 [5]: 0.38 µM
Nc1ncc(-c2ccc(S(=O)(=O)[C@@H]3CCOC3)cc2)nc1C(=O)Nc1ccccc1 | 0.01 | 5 | 4.4 | IC50 [5]: 0.46 µM
CS(=O)(=O)c1ccc(-c2cnc(N)c(C(=O)NC3CCCCC3)n2)cc1 | 3.56 | > 8 | > 8 | 
CS(=O)(=O)c1ccc(-c2cnc(N)c(-c3nc4ccccc4[nH]3)n2)cc1 | 0.03 | 0.38 | 2.1 | 
CS(=O)(=O)c1ccc(-c2cnc(N)c(-c3nc4ccccc4o3)n2)cc1 | 0.036 | 0.84 | 1.4 | 
CS(=O)(=O)c1ccc(-c2cnc(N)c(-c3nc4ccccc4s3)n2)cc1 | 0.022 | 0.72 | 2.9 | 
CS(=O)(=O)c1ccc(-c2cnc(N)c(-c3cc4ccccc4[nH]3)n2)cc1 | 0.023 | 0.12 | 2.4 | 
Cn1c(=O)c2c(ncn2C)n(C)c1=O [CAFFEINE] | 1100 | 200 | 10000 | IC50 [13]: 400 µM
O=c1cc(-c2cccc3c2Sc2ccccc2S3)oc(N2CCOCC2)c1 [KU-55933] | > 100 |  |  | IC50 [13]: 9.3 µM
COc1cc2c(c(OC)c1OC)-c1c(cc3c(c1OC)OCO3)CC(C)C(C)C2 (stereo not given) [SCHISANDRIN B] | 7.2 | 1740 |  | 
